From PubChem BioAssay
Compounds with a hit are over-represented: about 2.3% of the library has one in this group of screens.
DNMT1 inh: DNMT1 (human) enzyme inhibition; P26358; DNMT1 molecular beacon, Hinp1I cleavage, fluorescence; inhibition (reported as % activation of signal), % at 10 µM; actives 0.83% (n = 360,000); AID 588458; in the data active means inhibition above about 50%
MT1-MMP act inh: inhibitors of human MT1-MMP activation. P50281. HT1080 RFP-PRO-GFP cells, GFP/RFP ratio fluorescence, overnight; percent of plate control window, DMSO zero. GFP/RFP ratio change, % at 20 µM. actives 0.061% (n = 360,000);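 active means GFP/RFP ratio change of at least 30% with cell ATP level not reduced by more than half and red fluorescence within 50% of control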
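Read-out: GFP/RFP fluorescence ratio; Test system: RFP-PRO-GFP reporter HT1080 cells; Compound dosing: single-point 20 µM compound, 1% DMSO; Times: overnight compound exposure at 37 °C.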
Rpn11 block: blocks the human proteasome subunit Rpn11. O00487. human 26S proteasome, Ub4-pepOG fluorescence polarization; 20S core pre-blocked with epoxomicin. inhibition, % at 20 µM. actives 0.59% (n = 360,000). AID 588493;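 active means inhibition at 20 µM, scaled to each plate's controls, above about 33%, limit read from the data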
CSN deneddyl inh: CSN deneddylation inhibition. actives 0.38% (n = 360,000). Q92905. AID 651999. inhibition, % at 12.5 µM. Purified CSN, SCF-Nedd8-OG deneddylation, fluorescence polarization;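 active means pattern-corrected inhibition above about 35%, with an unprinted fluorescence ratio check between 0.5 and 1.5, limit read from the data, passing the limit was not always enough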;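 further: 0% = enzyme with substrate and 100% = substrate without enzyme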
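assay system = purified human Csn5 enzyme expressed in HEK293T cells | amount = 0.24 nM enzyme | buffer or medium = Tris/NaCl/DTT buffer, pH 7.5 | reagent = 10 nM SCFSkp2-Nedd8OG | compound = one concentration, 12.5 µM, 0.25% DMSO | times = 90 min reaction at room temperature | signal = FP | read-out basis = % inhibition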
SKN-1 block: inhibitors of C. elegans SKN-1; inhibition, % at 21.8 µM; actives 0.49% (n = 360,000); C. elegans VP596 Pgst-4::GFP/RFP ratio, acrylamide-induced, 24 h; AID 624304;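 active means interference check ratio from 0.5 to 1.5 plus GFP to RFP signal ratio inhibition reaching or exceeding a fixed threshold, cut at about 30% in these data, passing the limit was not always enough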
SUMO1-SIM PPI: alters human SUMO1 binding to SIM partners; P63165; SUMO1 binding to a labelled peptide, TR-FRET, 1 h; inhibition, % at 20 µM; actives 0.33% (n = 360,000); in the data active means inhibition above about 37%
An asterisk follows results filed as active; nt = no result given; + = active, no number.

SMILES | DNMT1 inh | MT1-MMP act inh | Rpn11 block | CSN deneddyl inh | SKN-1 block | SUMO1-SIM PPI
N#Cc1c(SCC(=O)Nc2cccc(F)c2)sc2c(O)cc(=O)[nH]c12 | 29 | -5 | 33 | 9 | -4 | 7
CCOc1ccc(NS(=O)(=O)c2cnc(Cl)c(Cl)c2)cc1 | 7 | 18 | -1 | -1 | -4 | 5
Cc1ccccc1-n1nc2c(c1NC(=O)C1CCCC1)CS(=O)(=O)C2 | 2 | -8 | -4 | -2 | 24 | 1
CCC(C)CN1C(=O)CSCC1(C)C(=O)Nc1ccc2c(c1)OCCO2 (stereo unspecified) | nt | 2 | nt | -2 | 2 | 1
O=S(=O)(Nc1cccc(C(F)(F)F)c1)c1cnc[nH]1 | 0 | 15 | 1 | -3 | -2 | 1
CCOc1cc(CNc2ccc(O)cc2)ccc1OCc1ccc(Cl)cc1Cl | 80* | 8 | -2 | 44* | 41* | 52*
CN(C)c1ccc(N/C=C/C(=O)c2ccco2)cc1 | -17 | 6 | 15 | 7 | 39* | -34
O=C1/C(=C/c2ccc(O)c([N+](=O)[O-])c2)SC(=S)N1Cc1ccccc1 | -11 | -28 | 23 | 21 | 3 | -32
CC(C)(C)n1nnnc1C(C1CC1)N1CCN(C/C=C/c2ccccc2)CC1 (stereo unspecified) | 0 | 0 | 7 | 51* | 12 | 0
Fc1ccc(-n2nnc(-c3cccnc3Cl)n2)cc1 | 1 | -2 | -5 | -2 | 68* | -2
Cc1cc(C(=O)N2CCCC(C)(C(=O)NS(=O)(=O)C3CC3)C2)n(C(C)(C)C)n1 (stereo unspecified) | 0 | -3 | 2 | -1 | 2 | 1
Cc1ccc(NC(=O)C(C)Sc2nnc3ccccn23)cc1 (stereo unspecified) | -1 | 3 | 3 | -1 | -3 | -1
Cc1ccc2nc(N3C(=O)C(O)=C(C(=O)c4cc5ccccc5o4)C3c3cccs3)sc2c1 (stereo unspecified) | 78* | -9 | 56* | 8 | 18 | 8
O=C(/C=C\c1ccco1)Nc1nc(-c2ccc3ccccc3c2)cs1 | -11 | -11 | 6 | -11 | 39* | 3
CC(=C\c1ccco1)/C=C1/SC(=S)N(CC(=O)O)C1=O | 18 | 5 | 31 | 14 | 28 | -12
COc1ccc(-c2cc3c(=O)n(CC(=O)N4CCCC4)ncn3n2)cc1 | 14 | 2 | -7 | 2 | -4 | 58*
CCN(CC)C(=O)CSc1nc2c(sc(=S)n2CC)c(=O)n1-c1ccccc1 | -2 | 12 | 4 | 7 | 12 | 1
COc1ccc(Nc2cc(C(=O)NCCCN3CCOCC3)c3ccccc3n2)cc1 | 1 | -3 | -8 | -1 | -1 | -5
CC(=O)c1ccc(NC(=O)c2ccc(NC(=O)c3ccco3)cc2)cc1 | 32 | 1 | + | 20 | -14 | 18
O=C(CSc1nc(-c2ccc(F)cc2)nc2c1Cc1ccccc1O2)Nc1ccc(C(=O)O)cc1 | 95* | -1 | 163* | 26 | 8 | 106*
O=c1ccn(C2CCCCC2)c(=O)[nH]1 | -8 | -2 | 8 | 8 | -6 | 5
CCC(=O)C1CCCN(C(=O)c2ccc(OC)c(OC3CCN(C(C)=O)CC3)c2)C1 (stereo unspecified) | 2 | 0 | -1 | 1 | 15 | 43*
Cc1cccc(C)c1NC(=O)C1(C)CN(S(C)(=O)=O)CC(=O)N1CCCn1ccnc1 (stereo unspecified) | nt | -4 | nt | -2 | 1 | -1
COc1ccc(/C=N/NC(=O)c2nc(Cl)c(Cl)c(N)c2Cl)cc1COc1ccccc1F | 7 | 1 | 5 | -1 | -10 | 2
CC(C)NC(=O)CN(C)S(=O)(=O)c1ccc(F)cc1 | 0 | -2 | -2 | 0 | 36* | -1
SMILES | DNMT1 inh | MT1-MMP act inh | Rpn11 block | CSN deneddyl inh | SKN-1 block | SUMO1-SIM PPI
Cc1ccc(N(C)S(=O)(=O)c2nnc(NC(=O)c3ccco3)s2)cc1 | 5 | -1 | 1 | -1 | 14 | 0
OCCNc1ncnc2c1ncn2[C@H]1CN(Cc2ccc3c(c2)OCO3)C[C@@H](CO)O1 | 3 | 0 | -7 | -4 | 12 | -6
Brc1ccc(C2=CC(c3cccs3)n3ncnc3N2)cc1 (stereo unspecified) | 66* | -269 | -194 | -71 | -75 | -23
O=C(O)CN1C(=O)/C(=C\c2cc(Br)ccc2OCc2ccc([N+](=O)[O-])cc2)SC1=S | 56* | 3 | 13 | 28 | -5 | 25
N#Cc1ccc(CC(=O)c2ccccc2)[nH]c1=O | -9 | -29 | 3 | -4 | 44* | -10
COc1ccc2nc(N3CCCCC3)c(C#N)cc2c1 | -12 | -12 | -20 | 1 | 13 | 5
CC(C)Oc1cc(F)ccc1-c1cc(C(=O)NCc2cccs2)[nH]n1 | -3 | 1 | -4 | -2 | 16 | 4
Cc1cc2nc(-c3cccc(Cl)c3)c(Cc3cccc(Cl)c3)n2c(C)c1Br | nt | 3 | nt | 7 | 23 | 3
CC1(C)CC(=O)C=C(c2ccc(-c3cnc4ccccc4c3)cc2)C1=O | -9 | 2 | -4 | -3 | 7 | -34
C=CCN(c1ccc(C(=O)NC(C)C)cc1)S(C)(=O)=O | -8 | -2 | 1 | 3 | 47* | 4
COc1cc2c(cc1OCc1ccccc1)/C(=C/C(=O)OCc1ccccc1)OC2 | nt | -3 | nt | 0 | 2 | -5
CCCCNC(=O)c1nc(C2CCN(S(=O)(=O)c3ccc(Cl)cc3)CC2)oc1-c1ccccc1 | nt | -5 | nt | 0 | 5 | -3
COc1ccc(N2C(=O)/C(=C/c3ccc([N+](=O)[O-])cc3)C=C2c2ccccc2)cc1 | 3 | -4 | 12 | 1 | 40* | -17
CC(=O)Nc1ccc(S(=O)(=O)c2ccnc3cc(Cl)ccc23)cc1 | 0 | 6 | -6 | 3 | 2 | -19
O=C(Nc1nc(-c2ccc(Cl)s2)cs1)c1ccccc1 | -4 | -21 | 1 | -1 | 49* | -6
CC(CC1C(C#N)=C(N)SC(N)=C1C#N)c1ccccc1 (stereo unspecified) | -10 | -26 | nt | 58* | -17 | -5
COc1cc(C)c(Cl)cc1S(=O)(=O)n1cnc(C)c1 | 2 | -1 | -1 | 2 | 12 | 3
NNc1ccc([N+](=O)[O-])c2[nH][nH]c(=O)c12 | 85* | 19 | 10 | 91 | 10 | 99*
CCN1C(=O)/C(=C\c2cn(-c3ccccc3)nc2-c2cccnc2)SC1=S | 53* | -7 | 8 | -4 | 11 | 8
Cn1c(CC(=O)NNC(=O)c2ccc(F)cc2Cl)nc2ccccc21 | 0 | 0 | 0 | -3 | 9 | 43*
Cc1ccc2nc(Cl)c(C3CC(c4cccs4)=NN3C(=O)CCCC(=O)O)cc2c1 (stereo unspecified) | 0 | 5 | 13 | 1 | -5 | -10
